Assay results published in ChEMBL document CHEMBL1149852, “Antimycobacterial serratamolides and diacyl peptoglucosamine derivatives from Serratia sp” (2008).
Converted amounts (≈) assume the structure as drawn.

Columns and labels:
Format in all cases: functional
[1] = test system: Mycolicibacterium smegmatis; assay: Antimycobacterial activity against Mycobacterium smegmatis
How it was run: (§1)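 Broth microdilution MIC. Purified compound given as serial 2-fold dilutions in Mueller-Hinton broth in 96-well plates. Inoculum made by scraping colonies from EBS agar plates (EBS: casein peptone 0.5%, glucose 0.5%, meat/yeast extract 0.1% each, 50 mM HEPES, pH 7.0) into EBS medium, then added to 5 × 10^5 CFU/mL. MIC taken as lowest concentration inhibiting 99% of inoculum.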

[2] = test system: Mycolicibacterium diernhoferi; assay: Antimycobacterial activity against Mycobacterium diernhoferi; how it was run: as §1
Mycolicibacterium phlei = assay: Antimycobacterial activity against Mycobacterium phlei; how it was run: as §1

Compound	MIC [1]	MIC [2]	MIC (Mycolicibacterium phlei)
CCCCCCCCCCCCCCC(=O)N[C@H](C(=O)O[C@H]1O[C@H](CO)[C@@H](O)[C@H](O)[C@H]1NC(=O)CCC)C(C)C	180 µM (≈ 103 µg/mL)	180 µM (≈ 103 µg/mL)	180 µM (≈ 103 µg/mL)
CCCCCCCCCCCCCC(=O)N[C@H](C(=O)O[C@H]1O[C@H](CO)[C@@H](O)[C@H](O)[C@H]1NC(=O)CCC)C(C)C	180 µM (≈ 101 µg/mL)	180 µM (≈ 101 µg/mL)	180 µM (≈ 101 µg/mL)
CCCCCCC/C=C\CCCCCCC(=O)N[C@H](C(=O)O[C@H]1O[C@H](CO)[C@@H](O)[C@H](O)[C@H]1NC(=O)CCC)C(C)C	180 µM (≈ 105 µg/mL)	180 µM (≈ 105 µg/mL)	180 µM (≈ 105 µg/mL)
CCCCCCC[C@@H]1CC(=O)N[C@@H](CO)C(=O)O[C@H](CCCCCCC)CC(=O)N[C@@H](CO)C(=O)O1 [SERRATAMOLIDE A]	180 µM (≈ 92.6 µg/mL)	180 µM (≈ 92.6 µg/mL)	180 µM (≈ 92.6 µg/mL)

The next lines start with the values.

MIC [1]	MIC [2]	MIC (Mycolicibacterium phlei)	Compound
180 µM (≈ 97.3 µg/mL)	180 µM (≈ 97.3 µg/mL)	180 µM (≈ 97.3 µg/mL)	CCCCCC/C=C\C[C@@H]1CC(=O)N[C@@H](CO)C(=O)O[C@H](CCCCCCC)CC(=O)N[C@@H](CO)C(=O)O1 [SERRATAMOLIDE B]
180 µM (≈ 97.7 µg/mL)	180 µM (≈ 97.7 µg/mL)	180 µM (≈ 97.7 µg/mL)	CCCCCCCCC[C@@H]1CC(=O)N[C@@H](CO)C(=O)O[C@H](CCCCCCC)CC(=O)N[C@@H](CO)C(=O)O1 [SERRATAMOLIDE C]
180 µM (≈ 95.2 µg/mL)	180 µM (≈ 95.2 µg/mL)	180 µM (≈ 95.2 µg/mL)	CCCCCCCC[C@@H]1CC(=O)N[C@@H](CO)C(=O)O[C@H](CCCCCCC)CC(=O)N[C@@H](CO)C(=O)O1 [SERRATAMOLIDE D]
180 µM (≈ 87.6 µg/mL)	180 µM (≈ 87.6 µg/mL)	180 µM (≈ 87.6 µg/mL)	CCCCCCC[C@@H]1CC(=O)N[C@@H](CO)C(=O)O[C@H](CCCCC)CC(=O)N[C@@H](CO)C(=O)O1 [SERRATAMOLIDE E]
180 µM (≈ 90.1 µg/mL)	180 µM (≈ 90.1 µg/mL)	180 µM (≈ 90.1 µg/mL)	CCCCCCC[C@@H]1CC(=O)N[C@@H](CO)C(=O)O[C@H](CCCCCC)CC(=O)N[C@@H](CO)C(=O)O1 [SERRATAMOLIDE F]
